Measurements published in ChEMBL document CHEMBL5321214, “Targeting the multifaceted neurotoxicity of Alzheimer's disease by tailored functionalisation of the curcumin scaffold” (Eur J Med Chem, 2023).
The source made the active and inactive calls. The calls are words filed in the database; no cut-off is given here.

Tests used:
Microglia [1] = assay: Antiinflammatory activity against Sprague-Dawley rat microglial cells assessed as inhibition of LPS-induced TNF-alpha production at 1 to 20 uM pretreated with compound for 1 hr followed by LPS stimulation for 24 hrs by ELISA; type: functional, cell-based; conditions: dose 1-20 µM, time 25.0 hrs
How it was run: (§1)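 Primary cortical rat microglia in DMSO (≤0.1%) or vehicle for 1 h, then 100 ng/mL LPS for 24 h. TNF-α and IL-1β in culture medium by ELISA against standard curves (pg/mL), expressed as % of LPS-stimulated cultures. Mean ± SEM of 3 independent experiments; one-way ANOVA, Holm-Sidak test.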

Microglia [2] = assay: Antiinflammatory activity against Sprague-Dawley rat microglial cells assessed as inhibition of LPS-induced IL-1 beta production at 1 to 20 uM pretreated with compound for 1 hr followed by LPS stimulation for 24 hrs by ELISA; type: functional, cell-based; conditions: dose 1-20 µM, time 25.0 hrs; how it was run: as §1
[3] = Effect on TNF-alpha release in Sprague-Dawley rat microglial cells at 20 uM by ELISA; type: toxicity, cell-based; conditions: microglia; how it was run: as §1
[4] = Effect on IL-1 beta release in Sprague-Dawley rat microglial cells at 20 uM by ELISA; type: toxicity, cell-based; conditions: microglia; how it was run: as §1
Microglia [5] = assay: Cytotoxicity against Sprague-Dawley rat microglial cells assessed as effect on cell viability at 1 to 20 uM incubated for 24 hrs by MTT assay; type: toxicity, cell-based; conditions: dose 1-20 µM
How it was run: (§2)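 Primary rat microglia, 6×10^4 cells/well, switched to serum-free medium 1 h before 24 h exposure (1–20 μM, DMSO ≤0.1%). MTT 0.18 mg/mL for 4 h at 37 °C, formazan dissolved in DMSO, absorbance 570 nm (reference 630 nm). Vehicle-treated cells = 100% viability.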

Microglia [6] = assay: Cytotoxicity against Sprague-Dawley rat microglial cells assessed as decrease in cell viability at 20 uM incubated for 24 hrs by MTT assay; type: toxicity, cell-based; how it was run: as §2
[7] = biological target: Amyloid-beta precursor protein (Homo sapiens) (UniProt P05067); assay: Anti-oligomeric activity against Abeta42 (unknown origin) assessed as depletion of the formation of toxic HMW Abeta42 oligomers at 5 uM measured at day 7 from sample solubilization by capillary electrophoresis assay; conditions: time 7.0 day
Sequence of Amyloid-beta precursor protein (Homo sapiens) (P05067 whole entry): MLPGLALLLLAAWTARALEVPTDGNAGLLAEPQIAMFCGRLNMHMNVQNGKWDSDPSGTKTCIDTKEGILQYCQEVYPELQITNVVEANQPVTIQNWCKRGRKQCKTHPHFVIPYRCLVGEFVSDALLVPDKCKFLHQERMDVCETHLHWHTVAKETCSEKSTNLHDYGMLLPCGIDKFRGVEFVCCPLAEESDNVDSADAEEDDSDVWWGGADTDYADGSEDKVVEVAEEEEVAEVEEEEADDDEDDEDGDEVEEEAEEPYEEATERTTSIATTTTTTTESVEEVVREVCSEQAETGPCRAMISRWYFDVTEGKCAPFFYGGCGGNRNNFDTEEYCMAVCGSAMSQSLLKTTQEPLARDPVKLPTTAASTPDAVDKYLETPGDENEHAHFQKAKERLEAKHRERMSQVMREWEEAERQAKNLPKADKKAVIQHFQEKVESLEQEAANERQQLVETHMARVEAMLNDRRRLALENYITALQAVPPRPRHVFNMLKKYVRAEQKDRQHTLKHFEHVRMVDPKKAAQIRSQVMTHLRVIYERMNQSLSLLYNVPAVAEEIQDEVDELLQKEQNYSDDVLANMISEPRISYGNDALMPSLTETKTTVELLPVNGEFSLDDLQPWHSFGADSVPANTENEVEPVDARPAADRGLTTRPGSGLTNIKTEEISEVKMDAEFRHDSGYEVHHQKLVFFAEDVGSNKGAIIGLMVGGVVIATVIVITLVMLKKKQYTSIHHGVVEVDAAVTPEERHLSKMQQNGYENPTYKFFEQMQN
How it was run: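 Aβ42 stock diluted to 221 μM in 20 mM sodium phosphate pH 7.4 containing compound (ethanol stocks 1.53 mM). Capillary electrophoresis: BGE 80 mM sodium phosphate pH 7.4, 30 mbar × 3 s hydrodynamic injection, +12 kV, 25 °C, 200 nm detection. Oligomers assigned by effective mobility; HMW oligomer peak quantified semiquantitatively as normalised area %.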

Microglia [8] = assay: Antiinflammatory activity against Sprague-Dawley rat microglial cells assessed as downregulation of NLRP3 mRNA expression at 10 uM pretreated with compound for 1 hr followed by LPS stimulation for 6 hrs by real-time PCR analysis; type: functional, cell-based; conditions: time 7.0 hrs
How it was run: (§3)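 Primary cortical microglia (postnatal day 1 rat pups, shaken off mixed glial cultures, ~97% Iba1-positive). Compound (DMSO ≤0.1%) for 1 h, then 100 ng/mL ultra-pure E. coli LPS for 6 h. QIAzol RNA extraction, SuperScript IV reverse transcription, real-time PCR. Mean ± SEM, n = 3 in triplicate; one-way ANOVA, Holm-Sidak test.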

[9] = Effect on TNF-alpha release in Sprague-Dawley rat microglial cells at 10 uM by ELISA; type: toxicity, cell-based; conditions: microglia; how it was run: as §1
Microglia [10] = assay: Antiinflammatory activity against Sprague-Dawley rat microglial cells assessed as downregulation of TNF-alpha mRNA expression at 10 uM pretreated with compound for 1 hr followed by LPS stimulation for 6 hrs by real-time PCR analysis; type: functional, cell-based; conditions: time 7.0 hrs; how it was run: as §3
Microglia [11] = assay: Antiinflammatory activity against Sprague-Dawley rat microglial cells assessed as inhibition of LPS-induced TNF-alpha production at 1 to 10 uM pretreated with compound for 1 hr followed by LPS stimulation for 24 hrs by ELISA; type: functional, cell-based; conditions: dose 1-10 µM, time 25.0 hrs; how it was run: as §1
Microglia [12] = assay: Antiinflammatory activity against Sprague-Dawley rat microglial cells assessed as downregulation of IL-1 beta mRNA expression at 10 uM pretreated with compound for 1 hr followed by LPS stimulation for 6 hrs by real-time PCR analysis; type: functional, cell-based; conditions: time 7.0 hrs; how it was run: as §3
[13] = Effect on IL-1 beta release in Sprague-Dawley rat microglial cells at 10 uM by ELISA; type: toxicity, cell-based; conditions: microglia; how it was run: as §1
Microglia [14] = assay: Antiinflammatory activity against Sprague-Dawley rat microglial cells assessed as inhibition of LPS-induced IL-1 beta production at 1 to 10 uM pretreated with compound for 1 hr followed by LPS stimulation for 24 hrs by ELISA; type: functional, cell-based; conditions: dose 1-10 µM, time 25.0 hrs; how it was run: as §1

SMILES | Activity (Microglia [1]) | Activity (Microglia [2]) | Activity [3] | Activity [4] | Activity (Microglia [5]) | Activity (Microglia [6]) | Activity [7] | Activity (Microglia [8]) | Activity [9] | Activity (Microglia [10]) | Activity (Microglia [11]) | Activity (Microglia [12]) | Activity [13] | Activity (Microglia [14])
COc1ccc(/C=C/C(=O)/C(CC(=O)O)=C(O)/C=C/c2ccc(OC)cc2)cc1 (mixture of isomers) | inactive | inactive | Non-Toxic | Non-Toxic | Non-Toxic |  |  |  |  |  |  |  |  | 
COc1cc(/C=C/C(=O)CC(=O)/C=C/c2ccc(O)c(OC)c2)ccc1O [CURCUMIN] |  |  |  |  |  | Toxic | Active | Active | Non-Toxic | Active | Active | Active | Non-Toxic | Active
COc1ccc(/C=C/C(=O)/C(CC(=O)OC(C)(C)C)=C(O)/C=C/c2ccc(OC)cc2)cc1 |  |  |  |  |  | Toxic |  |  | Non-Toxic |  | Active |  | Non-Toxic | Active
